Rows were chosen to be rich in hits. Some 2.6% of all compounds tested hit in one or more screens of this group.
Platelet DG rel = platelet dense granule release activity; inhibition, %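 (compounds screened at 7.5 µM in platelet-rich plasma)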; 300,000 compounds, 0.22% hits; human platelet-rich plasma, SFLLRN dense granule ATP release, luminescence;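 active = mean replicate score, as percent of positive control, at or above 50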
SENP6 inh = inhibitors of human SENP6 protease | Q9GZR1 | Recombinant SENP6 catalytic domain, aminoluciferin luminescence | inhibition, % at 10 µM | 330,000 compounds, 1.8% hits | AID 2599;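 active = inhibition above about 50% at the single tested dose, limit read from the data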
Target sequence (Q9GZR1 628-1112 limits assumed): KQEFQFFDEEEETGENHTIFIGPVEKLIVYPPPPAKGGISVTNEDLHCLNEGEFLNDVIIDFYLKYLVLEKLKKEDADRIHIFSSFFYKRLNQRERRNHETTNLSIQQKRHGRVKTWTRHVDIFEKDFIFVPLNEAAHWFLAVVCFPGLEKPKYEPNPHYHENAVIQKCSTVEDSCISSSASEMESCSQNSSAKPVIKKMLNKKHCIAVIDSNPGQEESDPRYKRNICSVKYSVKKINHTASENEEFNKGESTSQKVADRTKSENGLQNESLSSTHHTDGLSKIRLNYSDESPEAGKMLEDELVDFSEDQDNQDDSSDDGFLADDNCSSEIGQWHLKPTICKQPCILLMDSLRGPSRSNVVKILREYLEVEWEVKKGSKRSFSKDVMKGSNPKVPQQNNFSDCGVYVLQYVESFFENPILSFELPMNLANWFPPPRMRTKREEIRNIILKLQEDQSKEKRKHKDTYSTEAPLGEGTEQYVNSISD
SENP8 block-1 = blocks human SENP8 cleavage of Nedd8 substrate | recombinant SENP8, Nedd8 substrate fluorescence | inhibition, % at 20 µM | 360,000 compounds, 0.64% hits; in the data active = inhibition mostly above about 40%, no sharp cut-off; inactive = mostly below about 27%
Target sequence (Q96LD8 whole entry, looked up): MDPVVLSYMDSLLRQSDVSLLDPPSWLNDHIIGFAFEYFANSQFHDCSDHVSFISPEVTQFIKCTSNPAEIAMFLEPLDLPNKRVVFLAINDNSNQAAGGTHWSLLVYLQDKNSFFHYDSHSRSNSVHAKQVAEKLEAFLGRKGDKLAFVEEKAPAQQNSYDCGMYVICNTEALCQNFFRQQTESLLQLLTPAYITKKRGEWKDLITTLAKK
SENP7 inh = SENP7 protease inhibition | inhibition, % at 5 µM | 330,000 compounds, 1.5% hits | AID 434973 | recombinant SENP7, Z-RLRGG-aminoluciferin luminescence, 40 min;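 active = inhibition above about 50% at the single test dose, limit read from the data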
SENP8 block-2 = inhibitors of human SENP8 protease; Q96LD8; purified SENP8, Z-RLRGG-aminoluciferin cleavage, luminescence; inhibition, % at 10 µM; 330,000 compounds, 1.2% hits; in the data active = inhibition above about 50%
SENP1 inh = blocks the human SENP1 SUMO protease catalytic domain; recombinant SENP1 catalytic domain, CyPet-SUMO1-YPet FRET cleavage; inhibition, % at 10 µM; 360,000 compounds, 0.21% hits; AID 624204;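 active = inhibition at least 30% at 10 µM, raw YFP signal under a set limit, fluorescence ratio 0.5 to 1.5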
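material = recombinant human SENP1 catalytic domain, His6-tagged | quantity = 20 pM enzyme | reagent = 25 nM SUMO1 FRET substrate | compound dosing = 10 µM single point, 0.5% DMSO | timing = 50 min enzyme reaction, room temperature, light-protected | detection = FRET, CFP and YFP emission | control set = no-enzyme low, enzyme-DMSO high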
Large screens that a line does not name were inactive.

Cc1cccc(C)c1NC(=O)CSc1nnc(-c2ccco2)c(-c2ccco2)n1	SENP8 block-1 60.5
O=C(COc1ccc(Cl)cc1Cl)Nc1ccc(-c2ccc(N3CCOCC3)nn2)cc1	none
Cn1c2ccccc2c(=O)n2c(=O)c3ccccc3cc12	SENP6 inh 90, SENP7 inh 95, SENP8 block-2 97 (no result: SENP8 block-1, SENP1 inh)
Cc1[nH]c2ccccc2c1/C=C/c1nc2ccccc2c(=O)n1CCO	none
O=C(O)c1ccccc1N/N=C/c1c(Sc2nnnn2-c2ccccc2)nc2ccccn2c1=O	SENP1 inh 71
O=C(N/N=C/c1ccncc1)c1cccs1	none
CC1=NN(c2ccccc2)C(=O)C1=C(C)C	SENP8 block-1 41
COc1ccc(CC(=O)N2CCN(c3ccc(C4=NNC(=O)CC4C)cc3)CC2)cc1 (stereo not drawn)	Platelet DG rel 67
CN(C)c1ccc(-c2cc([C@H]3[C@@H]4C=CCC[C@@]4(C)C(=O)N3Cc3ccccc3)ccc2F)cc1	SENP1 inh 48
CC1(C)Cc2c(sc3nc(NCCN4CCOCC4)n4ncnc4c23)CO1	Platelet DG rel 52
O=C1/C(=N\S(=O)(=O)c2cccs2)C([n+]2ccccc2)=C([O-])c2ccccc21	SENP6 inh 69, SENP8 block-1 105
CCOC(=O)CN1C(=O)S/C(=C/c2ccc(N3CCCCC3)o2)C1=O	none
Cc1ccc(S(=O)(=O)N2CCOCC2)cc1C(=O)c1nccn1C	none
O=C(Nc1cccc(C(=O)Nc2ccc(Cl)cn2)c1)c1ccccc1	none
Cc1nccn1CC1CCc2c(c3ccccc3n2C)C1=O (stereo not drawn)	none
Cc1nc2ccccc2c(=O)n1/N=C/c1ccc(O)c(O)c1O	SENP8 block-1 69
COc1ccc(NC(=O)Cc2c(F)c(F)c(F)c(F)c2F)cc1OC	none
CCCCCC(=O)N/N=C/c1ccc([N+](=O)[O-])o1	none
O=c1c2c(nc3cc(-c4ccccc4Cl)[nH]n13)CCS2	SENP6 inh 85, SENP8 block-2 77
CC1=NC(=O)C(N=Nc2ccccc2C(=O)O)N1c1ccccc1 (stereo not drawn)	SENP8 block-1 48
COc1cc2c(cc1OC)-c1cc(Nc3ccc(F)cc3)nc(=O)n1CC2	Platelet DG rel 95
O=c1cc(COc2ncnc3c(Cl)cc(Cl)cc23)nc2sccn12	Platelet DG rel 52.3
CN1CCSc2ccc(C(=O)NCc3ccccc3F)cc21	Platelet DG rel 73
CCCNCc1nnc(-c2ccccc2Cl)o1	none
CCOC(=O)c1sc(N=NC2=C(O)CCCC2=O)c(C(=O)OCC)c1C	SENP8 block-1 53
O=C(CCN1C(=O)/C(=C\C=C\c2ccccc2)SC1=S)Nc1ccc(C(=O)O)cc1	SENP6 inh 59, SENP8 block-2 60
O=C(Nc1ccc2c(c1)OCO2)c1n[nH]c(=O)c2ccccc12	SENP6 inh 66.7, SENP7 inh 62.0
CCOC(=O)/C(C#N)=C/C=C1/C=CC=CN1C	none
CCOC(=O)c1ccc(N/C=C\C(=O)c2cccc(OC)c2)cc1	SENP7 inh 86.3, SENP8 block-2 66.4
COC1=C(N)C(=O)c2nc(-c3nc(C(=O)O)c(C)c(-c4ccc(OC)c(OC)c4O)c3N)ccc2C1=O	SENP6 inh 80.5, SENP7 inh 66.7, SENP8 block-2 82.1 (no result: Platelet DG rel, SENP8 block-1, SENP1 inh)
COCc1nnc(NC(=O)c2cc(OC)c(OC)cc2[N+](=O)[O-])s1	none
O=[N+]([O-])c1ccc(NC2CCN(Cc3ccccc3)CC2)c([N+](=O)[O-])c1	none
CCOC(=O)C1=C(COC(=O)/C=C/c2ccc(F)cc2)NC(=O)NC1C (stereo not drawn)	none (no result: Platelet DG rel, SENP6 inh, SENP7 inh, SENP8 block-2)
O=[N+]([O-])c1ccc(/C=N/Nc2ccc3ccccc3c2)o1	SENP1 inh 38
Cc1cc2nc3ccc(N(C)C)cc3nc2cc1N	SENP6 inh 51.0, SENP8 block-1 81.1
NC(=O)c1ccccc1NC(=O)/C=C/c1ccccc1	SENP6 inh 66
COc1cc2c(cc1OC)-c1cc(Nc3ccc(N(C)C)cc3)nc(=O)n1CC2	Platelet DG rel 76
Oc1ccc(N=Nc2ccc3c(c2)OCCO3)c2cccnc12	SENP8 block-1 40
Cn1cc(S(=O)(=O)N2CCOCC2)cc1C(=O)Nc1ccc(Cl)cc1	Platelet DG rel 99.1
CCN1CCN(C(C)C(=O)NC2CCCCC2)CC1 (stereo not drawn)	none
COC1=C(C)C(=O)C2=C(C1=O)C1C3CC4=C(C(=O)C(OC)=C(C)C4=O)C(CNC(=O)C(C)=O)N3C(C#N)C(C2)N1C (stereo not drawn)	SENP8 block-1 54.9 (no result: Platelet DG rel, SENP6 inh, SENP7 inh, SENP8 block-2)
Cc1ccc(Cn2ccc(NC(=O)c3cc(C4CC4)on3)n2)cc1	none
Oc1ccc(/C=N/N(c2ccccc2)c2ccccc2)c(O)c1O	SENP8 block-1 32
O=C(NC1CCCC1)c1ccc(Cl)c(S(=O)(=O)N2CCCCC2)c1	none
CCOC(=O)/C(N=Nc1sc(C(=O)OCC)c(C)c1C(=O)OCC)=C(\C)O	none (no result: SENP8 block-1, SENP1 inh)
CN(C)c1ccnc(SCc2ccccc2Cl)c1C#N	none
Cc1ccc(Cl)cc1Nc1nc(-c2sc(NC(=O)c3cccc(Cl)c3)nc2C)cs1	SENP6 inh 66, SENP8 block-2 56 (no result: SENP8 block-1, SENP1 inh)
OC[C@@H]1CN(Cc2ccc(F)cc2)C[C@H](n2cnc3c(N4CCN(c5ccccc5)CC4)ncnc32)O1	none (no result: Platelet DG rel, SENP6 inh, SENP7 inh, SENP8 block-2)
Cc1ccccc1CN1C(=O)c2ccccc2C1c1nnnn1-c1ccc2c(c1)OCCO2 (stereo not drawn)	none (no result: Platelet DG rel, SENP6 inh, SENP7 inh, SENP8 block-2)
Cc1ccc(-n2cc(C(=O)c3ccc4ccccc4c3O)cn2)cc1	none
CC1CCCN(S(=O)(=O)c2cnc[nH]2)C1 (stereo not drawn)	none
CC1(C)OC(c2ccccc2)=C/C(=C/C=C2C(=O)c3ccccc3C2=O)O1	SENP8 block-1 59, SENP1 inh 95
COc1ccc(CNC(=O)c2ccc3c(c2)N(C)CCS3)cc1	none
CC(C)(C)Cc1nc(-c2ccccn2)no1	none
O=C(CC(=O)c1ccccc1)CS(=O)(=O)c1ccccc1	none (no result: Platelet DG rel, SENP6 inh, SENP7 inh, SENP8 block-2)
O=C(c1cccs1)N1CCCc2ccccc21	none
COc1ccc(C(C)(C)C)cc1NC(=O)CCN1C(=O)NC(C)(C)C1=O	none (no result: Platelet DG rel)
CCc1nc2ccc(C(=O)Nc3ccc4c(c3)OCO4)cc2nc1CC	SENP8 block-2 51.4 (no result: Platelet DG rel)
COc1ccc([N+](=O)[O-])cc1NC(=S)Nc1ccccc1	none
Cc1nc2cc(Nc3ccncc3)ccc2s1	Platelet DG rel 56
O=S(=O)(c1ccc2c(c1)C(O)c1ccccc1CC2)C(F)(F)F (stereo not drawn)	none (no result: Platelet DG rel)
